Results reported in ChEMBL document CHEMBL1932990, “Synthesis and antifungal activity of 6,7-bis(arylthio)-quinazoline-5,8-diones and furo[2,3-f]quinazolin-5-ols” (2012).
Values after ≈ are worked out from the molar mass of the structure shown.

Tests used:
Assay type in all cases: functional
Candida albicans = test: Antifungal activity against Candida albicans Berkout KCCM 50235 after 1 day by twofold broth dilution method; details: Berkout KCCM 50235, 24 h
Summary of the method: (§1)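 Two-fold broth dilution in modified Sabouraud dextrose broth. Inoculum about 1 × 10⁵ cells/mL. Test agents at final concentrations from 0.2 to 50.0. Incubated at 37 °C, and MIC read after 1 day. Fluconazole and 5-fluorocytosine served as standard agents.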

Candida tropicalis = test: Antifungal activity against Candida tropicalis Berkout KCCM 50662 after 1 day by twofold broth dilution method; details: Berkout KCCM 50662, 24 h; summary of the method: as §1
Pichia kudriavzevii = test: Antifungal activity against Candida krusei Berkout KCCM 11655 after 1 day by twofold broth dilution method; details: Berkout KCCM 11655, 24 h; summary of the method: as §1
Cryptococcus neoformans = test: Antifungal activity against Cryptococcus neoformans KCCM 50564 after 1 day by twofold broth dilution method; details: KCCM 50564, 24 h; summary of the method: as §1
Aspergillus niger = test: Antifungal activity against Aspergillus niger KCTC 1231 after 2 days by twofold broth dilution method; details: KCTC 1231, 48 h
Summary of the method: (§2)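 Two-fold broth dilution in modified Sabouraud dextrose broth. Inoculum about 1 × 10⁵ cells/mL. Test agents at final concentrations from 0.2 to 50.0. Incubated at 37 °C, and MIC read after 2 days. Fluconazole and 5-fluorocytosine served as standard agents.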

Aspergillus flavus = test: Antifungal activity against Aspergillus flavus KCCM 11899 after 2 days by twofold broth dilution method; details: KCCM 11899, 48 h; summary of the method: as §2

Row | SMILES | MIC (Candida albicans) [µg/mL] | MIC (Candida tropicalis) [µg/mL] | MIC (Pichia kudriavzevii) [µg/mL] | MIC (Cryptococcus neoformans) [µg/mL] | MIC (Aspergillus niger) [µg/mL] | MIC (Aspergillus flavus) [µg/mL]
1 | CCOC(=O)c1c(N)oc2c1c(Sc1ccc(OC)cc1)c(O)c1ncncc12 | 12.5 (≈ 30.4 µM) | 25 (≈ 60.8 µM) | 50 (≈ 122 µM) | 12.5 (≈ 30.4 µM) | 12.5 (≈ 30.4 µM) | 12.5 (≈ 30.4 µM)
2 | CCOC(=O)c1c(N)oc2c1c(Sc1ccc(C)cc1)c(O)c1ncncc12 | 3.2 (≈ 8.09 µM) | 6.3 (≈ 15.9 µM) | 6.3 (≈ 15.9 µM) | 3.2 (≈ 8.09 µM) | 6.3 (≈ 15.9 µM) | 6.3 (≈ 15.9 µM)
3 | CCOC(=O)c1c(N)oc2c1c(Sc1ccc(Cl)cc1)c(O)c1ncncc12 | 25 (≈ 60.1 µM) | 50 (≈ 120 µM) | 50 (≈ 120 µM) | 6.3 (≈ 15.1 µM) | 3.2 (≈ 7.69 µM) | 6.3 (≈ 15.1 µM)
4 | CCOC(=O)c1c(N)oc2c1c(Sc1ccc(Br)cc1)c(O)c1ncncc12 | 12.5 (≈ 27.2 µM) | 25 (≈ 54.3 µM) | 25 (≈ 54.3 µM) | 3.2 (≈ 6.95 µM) | 6.3 (≈ 13.7 µM) | 50 (≈ 109 µM)
5 | CCOC(=O)c1c(N)oc2c1c(Sc1ccc(F)c(F)c1)c(O)c1ncncc12 | 3.2 (≈ 7.67 µM) | 3.2 (≈ 7.67 µM) | 6.3 (≈ 15.1 µM) | 6.3 (≈ 15.1 µM) | 12.5 (≈ 29.9 µM) | 3.2 (≈ 7.67 µM)
6 | CCOC(=O)c1c(N)oc2c1c(Sc1ccc(F)cc1)c(O)c1ncncc12 | 6.3 (≈ 15.8 µM) | 3.2 (≈ 8.01 µM) | 6.3 (≈ 15.8 µM) | 3.2 (≈ 8.01 µM) | 50 (≈ 125 µM) | 12.5 (≈ 31.3 µM)
7 | CCOC(=O)c1c(N)oc2c1c(Sc1cccc(Cl)c1)c(O)c1ncncc12 | 50 (≈ 120 µM) | 25 (≈ 60.1 µM) | 50 (≈ 120 µM) | 12.5 (≈ 30.1 µM) | 25 (≈ 60.1 µM) | 12.5 (≈ 30.1 µM)
8 | CCOC(=O)c1c(N)oc2c1c(SCC)c(O)c1ncncc12 | 50 (≈ 150 µM) | 25 (≈ 75 µM) | 25 (≈ 75 µM) | 12.5 (≈ 37.5 µM) | 3.2 (≈ 9.6 µM) | 6.3 (≈ 18.9 µM)
9 | O=C1C(Sc2ccc(F)cc2)=C(Sc2ccc(F)cc2)C(=O)c2ncncc21 | 1.6 (≈ 3.88 µM) | 6.3 (≈ 15.3 µM) | 12.5 (≈ 30.3 µM) | 1.6 (≈ 3.88 µM) | 3.2 (≈ 7.76 µM) | 3.2 (≈ 7.76 µM)
10 | COc1ccc(SC2=C(Sc3ccc(OC)cc3)C(=O)c3ncncc3C2=O)cc1 | 25 (≈ 57.3 µM) | 25 (≈ 57.3 µM) | 3.2 (≈ 7.33 µM) | 6.3 (≈ 14.4 µM) | 3.2 (≈ 7.33 µM) | 0.8 (≈ 1.83 µM)
11 | O=C1C(Sc2ccc(Cl)cc2)=C(Sc2ccc(Cl)cc2)C(=O)c2ncncc21 | 6.3 (≈ 14.1 µM) | 12.5 (≈ 28.1 µM) | 3.2 (≈ 7.19 µM) | 6.3 (≈ 14.1 µM) | 1.6 (≈ 3.59 µM) | 3.2 (≈ 7.19 µM)
12 | O=C1C(Sc2ccc(Br)cc2)=C(Sc2ccc(Br)cc2)C(=O)c2ncncc21 | 6.3 (≈ 11.8 µM) | 50 (≈ 93.6 µM) | 6.3 (≈ 11.8 µM) | 12.5 (≈ 23.4 µM) | 3.2 (≈ 5.99 µM) | 6.3 (≈ 11.8 µM)
13 | Cc1ccc(SC2=C(Sc3ccc(C)cc3)C(=O)c3ncncc3C2=O)cc1 | 12.5 (≈ 30.9 µM) | 6.3 (≈ 15.6 µM) | 6.3 (≈ 15.6 µM) | 50 (≈ 124 µM) | 3.2 (≈ 7.91 µM) | 3.2 (≈ 7.91 µM)
14 | Cc1ccc(SC2=C(Sc3ccc(C)c(C)c3)C(=O)c3ncncc3C2=O)cc1C | 12.5 (≈ 28.9 µM) | 12.5 (≈ 28.9 µM) | 12.5 (≈ 28.9 µM) | 3.2 (≈ 7.4 µM) | 25 (≈ 57.8 µM) | 12.5 (≈ 28.9 µM)
15 | O=C1C(Sc2cccc(F)c2)=C(Sc2cccc(F)c2)C(=O)c2ncncc21 | 6.3 (≈ 15.3 µM) | 25 (≈ 60.6 µM) | 12.5 (≈ 30.3 µM) | 1.6 (≈ 3.88 µM) | 25 (≈ 60.6 µM) | 25 (≈ 60.6 µM)
16 | Cc1cccc(SC2=C(Sc3cccc(C)c3)C(=O)c3ncncc3C2=O)c1 | 3.2 (≈ 7.91 µM) | 12.5 (≈ 30.9 µM) | 25 (≈ 61.8 µM) | 0.8 (≈ 1.98 µM) | 1.6 (≈ 3.96 µM) | 6.3 (≈ 15.6 µM)
17 | O=C1C(Sc2ccccc2)=C(Sc2ccccc2)C(=O)c2ncncc21 | 6.3 (≈ 16.7 µM) | 6.3 (≈ 16.7 µM) | 6.3 (≈ 16.7 µM) | 25 (≈ 66.4 µM) | 6.3 (≈ 16.7 µM) | 3.2 (≈ 8.5 µM)
18 | O=C1C(Sc2ccc(F)c(F)c2)=C(Sc2ccc(F)c(F)c2)C(=O)c2ncncc21 | 12.5 (≈ 27.9 µM) | 6.3 (≈ 14 µM) | 12.5 (≈ 27.9 µM) | 6.3 (≈ 14 µM) | 12.5 (≈ 27.9 µM) | 1.6 (≈ 3.57 µM)
19 | O=C1C(Sc2ccc(F)cc2F)=C(Sc2ccc(F)cc2F)C(=O)c2ncncc21 | 6.3 (≈ 14 µM) | 6.3 (≈ 14 µM) | 12.5 (≈ 27.9 µM) | 1.6 (≈ 3.57 µM) | 12.5 (≈ 27.9 µM) | 6.3 (≈ 14 µM)
20 | O=C1C(Sc2ccccc2F)=C(Sc2ccccc2F)C(=O)c2ncncc21 | 6.3 (≈ 15.3 µM) | 6.3 (≈ 15.3 µM) | 12.5 (≈ 30.3 µM) | 1.6 (≈ 3.88 µM) | 12.5 (≈ 30.3 µM) | 12.5 (≈ 30.3 µM)
21 | O=C1C(Sc2ccc(O)cc2)=C(Sc2ccc(O)cc2)C(=O)c2ncncc21 | 3.2 (≈ 7.83 µM) | 3.2 (≈ 7.83 µM) | 25 (≈ 61.2 µM) | 12.5 (≈ 30.6 µM) | 25 (≈ 61.2 µM) | 12.5 (≈ 30.6 µM)
22 | CCSC1=C(SCC)C(=O)c2ncncc2C1=O | 12.5 (≈ 44.6 µM) | 12.5 (≈ 44.6 µM) | 6.3 (≈ 22.5 µM) | 6.3 (≈ 22.5 µM) | 3.2 (≈ 11.4 µM) | 6.3 (≈ 22.5 µM)
23 | O=C1C(SCCO)=C(SCCO)C(=O)c2ncncc21 | 25 (≈ 80 µM) | > 50 | 12.5 (≈ 40 µM) | 6.3 (≈ 20.2 µM) | 25 (≈ 80 µM) | 25 (≈ 80 µM)
24 | COc1ccc(OC)c2ncncc12 | > 50 | > 50 | 50 (≈ 263 µM) | 50 (≈ 263 µM) | 25 (≈ 131 µM) | 50 (≈ 263 µM)
25 | OC(Cn1cncn1)(Cn1cncn1)c1ccc(F)cc1F [FLUCONAZOLE] | 50 (≈ 163 µM) | 6.3 (≈ 20.6 µM) | 25 (≈ 81.6 µM) | 6.3 (≈ 20.6 µM) | 25 (≈ 81.6 µM) | 25 (≈ 81.6 µM)
26 | Nc1nc(=O)[nH]cc1F [FLUCYTOSINE] | 3.2 (≈ 24.8 µM) | 3.2 (≈ 24.8 µM) | 6.3 (≈ 48.8 µM) | 12.5 (≈ 96.8 µM) | 6.3 (≈ 48.8 µM) | 6.3 (≈ 48.8 µM)
